Data from ChEMBL document CHEMBL1151261, “Antineoplastic agents. 509: synthesis of fluorcombstatin phosphate and related 3-halostilbenes(1)” (J Nat Prod, 2005).
In brackets after ≈: the same amount, converted by molar mass. Activity calls are given as the source filed them. No cut-off for these calls is given here.

Experiments:
KM-20L2 = assay: Cytotoxicity against human KM20L2 cells after 48 hrs by sulforhodamine B assay; type: functional; details: KM-20L2, 48 h
In short: (§1)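 Human tumor lines exposed to compound for 48 h, then fixed with trichloroacetic acid and stained with sulforhodamine B (NCI standard protocol); optical density read on a microplate reader. GI50 is the concentration giving a 50% reduction in net protein increase, calculated from optical density data.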

DU-145 = assay: Cytotoxicity against human DU145 cells after 48 hrs by sulforhodamine B assay; type: functional; details: DU-145, 48 h; in short: as §1
Cryptococcus neoformans [1] = assay: Antimicrobial activity against Cryptococcus neoformans ATCC 90112 after 72 hrs by broth microdilution assay; type: functional; details: ATCC 90112, 72 h
In short: (§2)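 Yeast NCCLS broth microdilution (M27-A). Inoculum 0.5 to 2.5×10^3 CFU/mL; 2-fold dilutions in 0.165 M MOPS-buffered RPMI 1640, pH 7.0; compound from DMSO, DMSO-only turbidity control; 35 °C without agitation; read at 72 h (Cryptococcus). MIC = lowest concentration giving no visible growth.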

Staphylococcus aureus [2] = assay: Antimicrobial activity against Staphylococcus aureus ATCC 29213 after 24 hrs by broth microdilution assay; type: functional; details: ATCC 29213, 24 h
In short: (§3)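 NCCLS bacterial broth microdilution (M7-A5). Overnight colonies diluted to about 5×10^5 CFU/mL final; 2-fold compound dilutions (DMSO stock) in cation-adjusted Mueller Hinton II broth; DMSO turbidity control; 35 °C without agitation, 24 h. MIC = lowest concentration with optically clear wells.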

Streptococcus pneumoniae [3] = assay: Antimicrobial activity against Streptococcus pneumoniae ATCC 6303 after 24 hrs by broth microdilution assay; type: functional; details: ATCC 6303, 24 h
In short: (§4)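 Streptococcus tested by NCCLS broth microdilution in cation-adjusted MHII broth with 3% lysed horse blood. Final inoculum about 5×10^5 CFU/mL; 2-fold compound dilutions from DMSO; DMSO turbidity control; 35 °C without agitation, 24 h. MIC = lowest concentration with no visible growth.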

Micrococcus luteus [4] = assay: Antimicrobial activity against Micrococcus luteus Presque Isle 456 after 24 hrs by broth microdilution assay; type: functional; in short: as §3
Neisseria gonorrhoeae = assay: Antimicrobial activity against Neisseria gonorrhoeae ATCC 49226 after 24 hrs by broth microdilution assay; type: functional; details: ATCC 49226, 24 h
In short: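 Neisseria tested by NCCLS broth microdilution in gonococcal typing broth. Final inoculum about 5×10^5 CFU/mL; 2-fold compound dilutions from DMSO; DMSO turbidity control; 37 °C with 5% CO₂ without agitation, 24 h. MIC = lowest concentration with no visible growth.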

Candida albicans = assay: Antimicrobial activity against Candida albicans ATCC 90028 at 64 ug/mL after 48 hrs by broth microdilution assay; type: functional, organism-based
In short: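 Yeast NCCLS broth microdilution (M27-A). Inoculum 0.5 to 2.5×10^3 CFU/mL; 2-fold dilutions in 0.165 M MOPS-buffered RPMI 1640, pH 7.0; compound from DMSO, DMSO-only turbidity control; 35 °C without agitation; read at 48 h (Candida). MIC = lowest concentration giving no visible growth.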

Enterococcus faecalis = assay: Antimicrobial activity against Enterococcus faecalis ATCC 29212 at 64 ug/mL after 24 hrs by broth microdilution assay; type: functional, organism-based; in short: as §3
Escherichia coli = assay: Antimicrobial activity against Escherichia coli ATCC 25922 at 64 ug/mL after 24 hrs by broth microdilution assay; type: functional, organism-based; in short: as §3
Enterobacter cloacae = assay: Antimicrobial activity against Enterobacter cloacae ATCC 13047 at 64 ug/mL after 24 hrs by broth microdilution assay; type: functional, organism-based; in short: as §3
[5] = test system: Stenotrophomonas maltophilia; assay: Antimicrobial activity against Stenotrophomonas maltophilia ATCC 13637 at 64 ug/mL after 24 hrs by broth microdilution assay; type: functional, organism-based; in short: as §3
NCI-H460 = assay: Cytotoxicity against human NCI-H460 cells after 48 hrs by sulforhodamine B assay; type: functional; details: NCI-H460, 48 h; in short: as §1
BXPC-3 = assay: Cytotoxicity against human BxPC3 cells after 48 hrs by sulforhodamine B assay; type: functional; details: BXPC-3, 48 h; in short: as §1
MCF7 = assay: Cytotoxicity against human MCF7 cells after 48 hrs by sulforhodamine B assay; type: functional; details: MCF7, 48 h; in short: as §1
SF-268 = assay: Cytotoxicity against human SF268 cells after 48 hrs by sulforhodamine B assay; type: functional; details: SF-268, 48 h; in short: as §1
P388 = assay: Cytotoxicity against mouse P388 cells after 48 hrs by Coulter particle counting; details: P388, 48 h, read-out: ED50 (the source's name)
Cryptococcus neoformans [6] = assay: Antimicrobial activity against Cryptococcus neoformans ATCC 90112 at 64 ug/mL after 72 hrs by broth microdilution assay; type: functional, organism-based; in short: as §2
Staphylococcus aureus [7] = assay: Antimicrobial activity against Staphylococcus aureus ATCC 29213 at 64 ug/mL after 24 hrs by broth microdilution assay; type: functional, organism-based; in short: as §3
Streptococcus pneumoniae [8] = assay: Antimicrobial activity against Streptococcus pneumoniae ATCC 6303 at 64 ug/mL after 24 hrs by broth microdilution assay; type: functional, organism-based; in short: as §4
Micrococcus luteus [9] = assay: Antimicrobial activity against Micrococcus luteus Presque Isle 456 at 64 ug/mL after 24 hrs by broth microdilution assay; type: functional, organism-based; in short: as §3
[10] = Inhibition of tubulin polymerization
In short: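 Turbidimetry at 350 nm. Compound at varying concentrations preincubated with 10 μM (1.0 mg/mL) purified tubulin, chilled on ice, then 0.4 mM GTP added and polymerization followed at 30 °C. Extent of polymerization at 20 min measured.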

[11] = Displacement of [3H]colchicine from tubulin
In short: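 [3H]colchicine binding with 1.0 μM tubulin, 5.0 μM [3H]colchicine and inhibitor at 1.0 μM.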

SMILES: COc1ccc(/C=C/c2cc(F)c(OC)c(OC)c2)cc1O
- GI50 (KM-20L2): 0.53 µg/mL (≈ 1.74 µM)
- GI50 (DU-145): 0.18 µg/mL (≈ 0.591 µM)
- MIC (Cryptococcus neoformans [1]): 64 µg/mL (≈ 210 µM)
- MIC (Staphylococcus aureus [2]): 32 µg/mL (≈ 105 µM)
- MIC (Streptococcus pneumoniae [3]): 64 µg/mL (≈ 210 µM)
- MIC (Micrococcus luteus [4]): 16 µg/mL (≈ 52.6 µM)
- MIC (Neisseria gonorrhoeae): 8 µg/mL (≈ 26.3 µM)
- Activity (Candida albicans): inactive
- Activity (Enterococcus faecalis): inactive
- Activity (Escherichia coli): inactive
- Activity (Enterobacter cloacae): inactive
- Activity [5]: inactive
- GI50 (NCI-H460): 0.18 µg/mL (≈ 0.591 µM)
- GI50 (BXPC-3): 2.2 µg/mL (≈ 7.23 µM)
- GI50 (MCF7): 0.051 µg/mL (≈ 0.168 µM)
- GI50 (SF-268): 0.35 µg/mL (≈ 1.15 µM)
- EC50 (P388): 0.253 µg/mL (≈ 0.831 µM)

SMILES: COc1ccc(/C=C\c2cc(F)c(OC)c(OC)c2)cc1OP(=O)(O)O
- Activity (Cryptococcus neoformans [6]): inactive
- Activity (Candida albicans): inactive
- Activity (Staphylococcus aureus [7]): inactive
- Activity (Streptococcus pneumoniae [8]): inactive
- Activity (Enterococcus faecalis): inactive
- Activity (Micrococcus luteus [9]): inactive
- Activity (Escherichia coli): inactive
- Activity (Enterobacter cloacae): inactive
- Activity [5]: inactive

SMILES: COc1ccc(/C=C\c2cc(Br)c(OC)c(OC)c2)cc1O
- GI50 (KM-20L2): 0.59 µg/mL (≈ 1.62 µM)
- GI50 (DU-145): 0.00082 µg/mL (≈ 0.00225 µM)
- IC50 [10]: 1500 nM
- Activity [11]: 89%
- MIC (Micrococcus luteus [4]): 32 µg/mL (≈ 87.6 µM)
- MIC (Neisseria gonorrhoeae): 32 µg/mL (≈ 87.6 µM)
- Activity (Cryptococcus neoformans [6]): inactive
- Activity (Candida albicans): inactive
- Activity (Staphylococcus aureus [7]): inactive
- Activity (Streptococcus pneumoniae [8]): inactive
- Activity (Enterococcus faecalis): inactive
- Activity (Escherichia coli): inactive
- Activity (Enterobacter cloacae): inactive
- Activity [5]: inactive
- GI50 (NCI-H460): 0.00038 µg/mL (≈ 0.00104 µM)
- GI50 (BXPC-3): 0.64 µg/mL (≈ 1.75 µM)
- GI50 (MCF7): 0.00046 µg/mL (≈ 0.00126 µM)
- GI50 (SF-268): 0.0005 µg/mL (≈ 0.00137 µM)
- EC50 (P388): 0.0021 µg/mL (≈ 0.00575 µM)
